In brackets after ≈: the same amount, converted by molar mass.
What was measured:
[1] = Octanol/buffer partition coefficient, log D of the compound at pH 7.4; assay type: physicochemical
[2] = Efflux ratio of permeability from basolateral to apical side over apical to basolateral side in human Caco2 cells; assay type: ADME, cell-based; conditions: Caco-2
[3] = Metabolic stability in human liver microsomes assessed as extraction ratio; assay type: ADME, Microsome; conditions: read-out: ERH
[4] = molecular target: T1, Serine/threonine-protein kinase PAK 4 (Homo sapiens, UniProt O96013); assay: Inhibition of PAK4
Mus musculus [5] = assay: Down regulation of GEF-H1 phosphorylation in human HCT116 cells xenografted in mouse tumor at 80 mg/kg/day, sc administered via continuous infusion measured after 18 hrs; assay type: functional, HCT-116; conditions: route subcutaneous
Outline: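 Tumour-bearing mice received drug by continuous infusion from an implanted subcutaneous pump at 80 mg/kg/day. Tumours were taken at 18 h and pGEF-H1 levels were measured. Downregulation is expressed as percent reduction.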

[6] = Aqueous solubility of the compound; assay type: physicochemical; conditions: buffer
[7] = molecular target: T2, Cyclin-dependent kinase 2 (Homo sapiens, UniProt P24941)
HCT-116 [8] = assay: Antitumor activity against human HCT116 cells xenografted in mouse assessed as tumor growth inhibition at 50 mg/kg, po SID for 15 days; assay type: functional; conditions: HCT-116, 360 h, read-out: TGI
[9] = Volume of distribution at steady state in rat at 5 mg/kg, iv and 10 mg/kg, po; assay type: ADME, organism-based; conditions: in vivo, read-out: Vdss
Mus musculus [10] = assay: Free dug level in mouse xenografted with human HCT116 cells at 50 mg/kg, po SID for 15 days; assay type: ADME, organism-based, HCT-116; set-up: dose 50 mg/kg, route oral; conditions: in vivo, 360 h
Outline: (§1)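 The read-out is free drug exposure, reported as unbound average concentration (free Cave) in nM. It was obtained from mice dosed orally at the stated regimen, sid or bid, during the xenograft efficacy study.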

[11] = Clearance in rat at 5 mg/kg, iv and 10 mg/kg, po; assay type: ADME, organism-based; conditions: in vivo
[12] = molecular target: T1, Serine/threonine-protein kinase PAK 4; assay: Inhibition of PAK4-mediated GEF-H1 phosphorylation at Ser810 by cell based assay
[13] = Oral bioavailability in rat at 10 mg/kg; assay type: ADME, organism-based; conditions: in vivo
[14] = Half life in rat at 5 mg/kg, iv and 10 mg/kg, po; assay type: ADME, organism-based; conditions: in vivo
HCT-116 [15] = assay: Antitumor activity against human HCT116 cells xenografted in mouse assessed as tumor growth inhibition at 25 mg/kg, po BID for 15 days; assay type: functional; conditions: HCT-116, 360 h, read-out: TGI
Mus musculus [16] = assay: Free dug level in mouse xenografted with human HCT116 cells at 25 mg/kg, po BID for 15 days; assay type: ADME, organism-based, HCT-116; set-up: dose 25 mg/kg, route oral; conditions: in vivo, 360 h; outline: as §1
Homo sapiens [17] = species: Homo sapiens; assay: Inhibition of RSK at 1000 nM
Mus musculus [18] = assay: Free dug level in mouse xenografted with human M24 cells at 7.5 mg/kg, po BID for 15 days; assay type: ADME, organism-based; set-up: dose 7.5 mg/kg, route oral; conditions: in vivo, 360 h; outline: as §1
[19] = molecular target: Serine/threonine-protein kinase MARK1 (Homo sapiens, UniProt Q9P0L2); assay: Inhibition of MARK at 1000 nM
[20] = molecular target: Mitogen-activated protein kinase 1 (Homo sapiens, UniProt P28482); assay: Inhibition of Erk2 at 1000 nM
[21] = molecular target: T3, Lymphokine-activated killer T-cell-originated protein kinase (Homo sapiens) (UniProt Q96KB5); assay: Inhibition of PBK at 1000 nM
T3 sequence (whole entry): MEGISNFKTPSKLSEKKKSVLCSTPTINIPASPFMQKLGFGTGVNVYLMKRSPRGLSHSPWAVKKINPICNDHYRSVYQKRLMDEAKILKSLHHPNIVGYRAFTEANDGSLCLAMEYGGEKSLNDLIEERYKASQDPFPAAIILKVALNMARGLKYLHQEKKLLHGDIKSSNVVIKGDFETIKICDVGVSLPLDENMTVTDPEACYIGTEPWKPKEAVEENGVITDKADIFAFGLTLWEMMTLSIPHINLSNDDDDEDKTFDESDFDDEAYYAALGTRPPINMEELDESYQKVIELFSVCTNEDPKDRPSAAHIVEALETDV

[22] = Antitumor activity against human M24 cells xenografted in mouse assessed as tumor growth inhibition at 7.5 mg/kg, po BID for 15 days; assay type: functional; conditions: M24, 360 h, read-out: TGI
Homo sapiens [23] = species: Homo sapiens; assay: Inhibition of PKA at 1000 nM
[24] = molecular target: Cyclin-dependent kinase 7 (Homo sapiens) (UniProt P50613); assay: Inhibition of cdk7 at 1000 nM
Mus musculus [25] = assay: Free dug level in mouse xenografted with human M24 cells at 15 mg/kg, po BID for 15 days; assay type: ADME, organism-based; set-up: dose 15 mg/kg, route oral; conditions: in vivo, 360 h; outline: as §1
[26] = molecular target: Glycogen synthase kinase-3 beta (Homo sapiens, UniProt P49841); assay: Inhibition of GSK3beta at 1000 nM
[27] = molecular target: AMP-activated protein kinase, AMPK (Homo sapiens) (UniProt P54646+O43741+P54619+Q9UGJ0+Q9Y478+Q13131+Q9UGI9); assay: Inhibition of AMPK at 1000 nM; assay type: protein-complex assay
[28] = Antitumor activity against human M24 cells xenografted in mouse assessed as tumor growth inhibition at 15 mg/kg, po BID for 15 days; assay type: functional; conditions: M24, 360 h, read-out: TGI
[29] = molecular target: Serine/threonine-protein kinase 26 (Homo sapiens) (UniProt Q9P289); assay: Inhibition of MST4 at 1000 nM
[30] = Metabolic stability of the compound in human liver microsomes assessed as compound remaining after 30 mins; assay type: ADME, Microsome; conditions: read-out: Stability
[31] = molecular target: T2, Cyclin-dependent kinase 2; assay: Inhibition of CDK2 at 1 uM

T1 sequence (O96013 whole entry, the tested form may be a part): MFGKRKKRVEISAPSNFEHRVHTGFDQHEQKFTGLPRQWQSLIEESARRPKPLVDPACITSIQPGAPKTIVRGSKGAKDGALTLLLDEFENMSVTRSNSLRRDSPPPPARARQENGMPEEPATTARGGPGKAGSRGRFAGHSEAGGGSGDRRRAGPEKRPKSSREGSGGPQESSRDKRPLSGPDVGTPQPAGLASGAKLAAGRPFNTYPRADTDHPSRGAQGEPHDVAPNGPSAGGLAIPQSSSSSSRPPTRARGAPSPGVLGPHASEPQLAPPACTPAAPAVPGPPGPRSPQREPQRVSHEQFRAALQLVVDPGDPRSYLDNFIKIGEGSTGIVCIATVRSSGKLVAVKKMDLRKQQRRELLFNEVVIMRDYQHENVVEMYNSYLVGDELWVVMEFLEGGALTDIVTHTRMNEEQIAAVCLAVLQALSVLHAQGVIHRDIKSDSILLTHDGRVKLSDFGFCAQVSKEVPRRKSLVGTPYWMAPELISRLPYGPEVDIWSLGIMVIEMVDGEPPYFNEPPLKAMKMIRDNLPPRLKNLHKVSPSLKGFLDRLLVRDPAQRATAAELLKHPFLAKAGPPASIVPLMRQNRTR
Cyclin-dependent kinase 7 (Homo sapiens), sequence (P50613 whole entry): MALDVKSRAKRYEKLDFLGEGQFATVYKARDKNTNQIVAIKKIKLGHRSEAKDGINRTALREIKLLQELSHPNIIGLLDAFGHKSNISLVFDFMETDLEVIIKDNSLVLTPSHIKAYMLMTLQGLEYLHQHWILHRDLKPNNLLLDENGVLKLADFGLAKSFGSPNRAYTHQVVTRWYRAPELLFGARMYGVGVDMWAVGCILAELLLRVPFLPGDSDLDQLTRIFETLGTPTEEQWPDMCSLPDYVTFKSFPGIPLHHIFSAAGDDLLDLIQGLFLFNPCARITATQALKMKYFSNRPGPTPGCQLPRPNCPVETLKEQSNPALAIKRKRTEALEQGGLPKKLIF
Mitogen-activated protein kinase 1, sequence (P28482 whole entry): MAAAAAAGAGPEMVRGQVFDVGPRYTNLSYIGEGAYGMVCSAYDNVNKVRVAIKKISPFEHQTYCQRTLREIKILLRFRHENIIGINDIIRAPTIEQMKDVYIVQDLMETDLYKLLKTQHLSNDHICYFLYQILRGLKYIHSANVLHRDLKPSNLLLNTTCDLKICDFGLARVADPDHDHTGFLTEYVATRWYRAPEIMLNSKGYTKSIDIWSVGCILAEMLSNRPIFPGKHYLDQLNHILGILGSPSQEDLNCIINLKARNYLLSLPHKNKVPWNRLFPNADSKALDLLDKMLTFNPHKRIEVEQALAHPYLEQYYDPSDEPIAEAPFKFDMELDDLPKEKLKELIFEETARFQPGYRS
Glycogen synthase kinase-3 beta, sequence (P49841 whole entry, looked up): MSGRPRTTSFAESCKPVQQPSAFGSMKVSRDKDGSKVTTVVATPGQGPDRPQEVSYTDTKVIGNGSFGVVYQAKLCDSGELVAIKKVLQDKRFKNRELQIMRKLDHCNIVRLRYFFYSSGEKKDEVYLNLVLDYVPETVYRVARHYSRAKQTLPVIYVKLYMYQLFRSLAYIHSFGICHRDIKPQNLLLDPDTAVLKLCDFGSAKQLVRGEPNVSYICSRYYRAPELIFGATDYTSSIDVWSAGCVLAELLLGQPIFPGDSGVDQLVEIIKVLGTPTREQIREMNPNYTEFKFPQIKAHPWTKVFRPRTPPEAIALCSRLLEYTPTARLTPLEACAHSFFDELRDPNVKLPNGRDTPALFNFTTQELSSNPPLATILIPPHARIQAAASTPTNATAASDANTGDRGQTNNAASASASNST
Serine/threonine-protein kinase 26 (Homo sapiens), sequence (Q9P289 2-416 limits assumed): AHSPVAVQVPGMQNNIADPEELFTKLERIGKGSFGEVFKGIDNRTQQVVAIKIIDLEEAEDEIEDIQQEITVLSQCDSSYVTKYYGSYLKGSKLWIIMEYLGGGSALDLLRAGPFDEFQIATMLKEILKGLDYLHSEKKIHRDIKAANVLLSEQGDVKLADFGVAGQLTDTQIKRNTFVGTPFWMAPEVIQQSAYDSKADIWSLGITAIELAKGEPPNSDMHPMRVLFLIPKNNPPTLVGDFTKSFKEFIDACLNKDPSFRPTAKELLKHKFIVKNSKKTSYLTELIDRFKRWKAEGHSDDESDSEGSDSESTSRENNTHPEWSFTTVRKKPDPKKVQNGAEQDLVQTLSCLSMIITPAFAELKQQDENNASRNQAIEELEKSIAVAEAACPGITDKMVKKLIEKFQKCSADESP
Serine/threonine-protein kinase MARK1, sequence (Q9P0L2 whole entry, looked up): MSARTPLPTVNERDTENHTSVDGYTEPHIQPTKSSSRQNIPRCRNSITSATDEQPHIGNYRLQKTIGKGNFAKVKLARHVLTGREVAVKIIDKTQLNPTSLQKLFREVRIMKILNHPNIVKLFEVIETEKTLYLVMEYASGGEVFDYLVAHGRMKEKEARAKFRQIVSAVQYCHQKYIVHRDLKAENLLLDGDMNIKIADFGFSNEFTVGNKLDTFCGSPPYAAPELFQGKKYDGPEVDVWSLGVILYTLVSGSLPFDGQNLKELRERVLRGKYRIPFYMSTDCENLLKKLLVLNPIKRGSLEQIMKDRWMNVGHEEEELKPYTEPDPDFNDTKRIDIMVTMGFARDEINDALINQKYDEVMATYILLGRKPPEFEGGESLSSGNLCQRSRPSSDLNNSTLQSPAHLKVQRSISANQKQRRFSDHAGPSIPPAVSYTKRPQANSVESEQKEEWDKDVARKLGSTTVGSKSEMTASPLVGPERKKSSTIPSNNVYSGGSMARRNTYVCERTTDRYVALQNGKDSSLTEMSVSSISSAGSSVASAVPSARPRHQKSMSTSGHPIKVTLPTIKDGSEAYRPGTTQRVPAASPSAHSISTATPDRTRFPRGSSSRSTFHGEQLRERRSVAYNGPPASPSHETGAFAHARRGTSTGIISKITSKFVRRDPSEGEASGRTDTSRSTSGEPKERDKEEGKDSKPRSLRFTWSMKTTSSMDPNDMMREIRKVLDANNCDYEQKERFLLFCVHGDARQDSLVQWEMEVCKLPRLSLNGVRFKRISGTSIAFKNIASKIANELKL

SMILES | logD [1] | efflux ratio [2] | hepatic extraction ratio [3] | Ki [4] | Vd [9] | clearance [11] | EC50 ([12]; read-out: EC50) | bioavailability [13] | half-life [14] | other results
CN(C)C[C@@H](OC(=O)N1Cc2c(NC(=O)C3CCCCO3)n[nH]c2C1(C)C)c1ccccc1 (mixture of isomers) | 2.48 | 3.6 | 1 |  |  |  |  |  |  | 
CN(C)C[C@@H](NC(=O)N1Cc2c(NC(=O)c3ccccc3F)n[nH]c2C1(C)C)c1ccccc1 | 2.33 | 231 | 0.38 |  |  |  |  |  |  | 
CN(C)C[C@@H](NC(=O)c1ccc2[nH]nc(-c3nc4ccc(NCc5ccc(-c6ccccn6)cc5)cc4[nH]3)c2c1)c1ccccc1 |  |  |  | 2.8 nM |  |  |  |  |  | 
CN(C)C[C@@H](NC(=O)N1Cc2c(NC(=O)c3ccccc3)n[nH]c2C1(C)C)c1ccccc1 | 1.77 | 326 | 0.39 | 30 nM |  |  |  |  |  | Activity (Mus musculus [5]): 61%; solubility [6]: 395 µM (≈ 176 µg/mL); Ki [7]: 1800 nM
CN(C)C[C@@H](OC(=O)N1Cc2c(NC(=O)c3ccc(F)cc3)n[nH]c2C1(C)C)c1ccccc1 | 2.79 | 7 | 0.7 | 13 nM | 6.1 L/kg | 98 mL/min/kg | 9 nM | 9% | 1.1 h | inhibition in vivo at 50 mg/kg (HCT-116 [8]): 12%; Drug uptake(free) (Mus musculus [10]): 70 nM; solubility [6]: 404 µM (≈ 188 µg/mL); inhibition in vivo at 25 mg/kg (HCT-116 [15]): 61%; Drug uptake(free) (Mus musculus [16]): 25 nM; Ki [7]: 1160 nM
CN1CCN(C(=O)N2Cc3c(n[nH]c3NC(=O)c3ccccc3)C2(C)C)C(c2ccccc2)C1 (stereo unspecified) | 3.2 | 187 | 0.7 | 207 nM |  |  | 21 nM |  |  | 
CN(C)C[C@@H](OC(=O)N1Cc2c(NC(=O)C3CCCO3)n[nH]c2C1(C)C)c1ccccc1 (mixture of isomers) | 2.08 | 8.7 | 0.4 |  | 2.2 L/kg | 69 mL/min/kg |  | 20% | 0.5 h | 
CN(C)C[C@@H](OC(=O)N1Cc2c(NC(=O)C3(C(F)(F)F)CCC3)n[nH]c2C1(C)C)c1ccccc1 | 1.6 |  | 0.6 |  |  |  | < 1 nM |  |  | 
CN(C)C[C@@H](OC(=O)N1Cc2c(NC(=O)c3ccc(F)cc3F)n[nH]c2C1(C)C)c1ccccc1 | 2.68 | 1.17 | 0.9 |  |  |  | 15 nM |  |  | 
CN(C)C[C@H](c1ccccc1)N(C)C(=O)N1Cc2c(NC(=O)c3ccccc3)n[nH]c2C1(C)C | 2.68 | 53.6 | 0.5 |  |  |  |  |  |  | EC50 [12]: Not Active
CN(C)C[C@@H](OC(=O)N1Cc2c(NC(=O)C(C)(C)C(F)(F)F)n[nH]c2C1(C)C)c1ccccc1 | 1.61 |  | 0.55 |  | 4.3 L/kg | 37 mL/min/kg | 1 nM | 45% | 1.3 h | inhibition (Homo sapiens [17]): > 70%; Drug uptake(free) (Mus musculus [18]): 13.9 nM; inhibition [19]: > 70%; inhibition [20]: > 70%; inhibition [21]: > 70%; inhibition in vivo at 7.5 mg/kg [22]: 67%; inhibition (Homo sapiens [23]): > 70%; inhibition [24]: > 70%; Drug uptake(free) (Mus musculus [25]): 31 nM; inhibition [26]: > 70%; inhibition [27]: > 70%; inhibition in vivo at 15 mg/kg [28]: 87%; inhibition [29]: > 70%
CN(C)C[C@@H](OC(=O)N1Cc2c(NC(=O)c3ccccn3)n[nH]c2C1(C)C)c1ccccc1 | 2.23 | 1.61 | 0.67 |  | 4.8 L/kg | 146 mL/min/kg |  | 2% | 0.7 h | 
CN(C)C[C@@H](OC(=O)N1Cc2c(NC(=O)c3ccccc3)n[nH]c2C1(C)C)c1ccccc1 | 2.66 |  |  |  |  |  |  |  |  | solubility [6]: 434 µM (≈ 194 µg/mL); Ki [7]: 2000 nM
CN(C)C[C@@H](OC(=O)N1Cc2c(NC(=O)C3(C(F)(F)F)CC3)n[nH]c2C1(C)C)c1ccccc1 | 1.5 |  | 0.42 |  | 2.8 L/kg | 24.1 mL/min/kg | 7 nM | 46% | 1.5 h | 
CN(C)C[C@@H](NC(=O)c1ccc2[nH]nc(-c3nc4ccccc4[nH]3)c2c1)c1ccccc1 | 3.6 |  |  | 6 nM |  |  | 12.6 nM |  |  | 
CN1CCN(C(=O)N2Cc3c(NC(=O)c4cccc(Oc5ccccc5)c4)n[nH]c3C2(C)C)[C@@H](Cc2ccccc2)C1 | 5.45 |  |  |  |  |  | 810 nM |  |  | remaining at 0.5 h [30]: 2%; inhibition [31]: 20%

Reference: ChEMBL document CHEMBL2062373, “Discovery of pyrroloaminopyrazoles as novel PAK inhibitors” (J Med Chem, 2012)
